In all, about 140,000 compounds went through this assay and about 710 (0.51%) were called active.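 How the source made its calls: active means inhibition above a set limit, 3 SD over the mean compound inhibition (cut at about 44% in these data); inactive means the rest.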 What follows is part of a selection rich in actives, with near analogues and random picks from the rest.
experiment: BB579 yeast growth reduction, restrictive medium – S. cerevisiae, yeast lifespan-shortening project, primary screen (AID 804); conditions: OD615, 48 h, at 10 µM, active compounds read high
Procedure, shortened: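 Test system: Saccharomyces cerevisiae DeaD strain BB579, replicative lifespan model yeast | Buffer or medium: Restrictive CSMM-D medium | Doses: One dose, 10 µM compound with 0.25% DMSO | Incubation: 48 h exposure, 30 °C | Detection: Culture absorbance at 615 nm | Control set: Amphotericin B at 10 µg/mL as positive control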

| Compound | inhibition |
| --- | --- |
| CCOC(=O)NN1C(=O)c2ccccc2NC1c1ccccc1O (configuration not stated) | 7.28% (inactive) |
| Cc1cc(Cl)ccc1NC(=S)N1CCC(C(N)=O)(N2CCCCC2)CC1 | 1.37% (inactive) |
| N#C/C(=C\c1ccccc1C(F)(F)F)C(=O)Nc1ccccc1F | 4.84% (inactive) |
| COc1cc(/C=C/C(=O)OCC(=O)Nc2cccc(Oc3ccccc3)c2)ccc1O | -29.9% (inactive) |
| CCc1ccc2c(c1)C1(NN=C(c3ccccc3)S1)C(=O)N2 (configuration not stated) | 94.7% (active) |
| C/C(CC(=O)Nc1ccc(Cl)cc1)=N\NC(=O)C(=O)NCCO | -6.42% (inactive) |
| Cc1cccc(NC(=S)N(CCN(C)C)C(C)c2ccco2)c1 (configuration not stated) | -21.1% (inactive) |
| COc1ccccc1CN(C)C(=O)C1(c2ccc(Cl)cc2)CC1 | -2.98% (inactive) |
| COc1ccc(S(=O)(=O)N2CN(CCc3ccc(OC)c(OC)c3)c3nc4ccccc4nc32)cc1 | -25.7% (inactive) |
| CCOC(=O)NN1C(=O)c2ccccc2NC1c1cccc(O)c1 (configuration not stated) | 9.36% (inactive) |
| COc1ccc(C(=O)NC(=S)NNC(=O)CCc2ccccc2)cc1 | -10.9% (inactive) |
| CC(Oc1ccc2ccccc2c1)C(=O)NNC(=S)NC(=O)c1ccco1 (configuration not stated) | 98.2% (active) |
| Cc1cc(/C=C2\SC(=Nc3ccc(N4CCOCC4)cc3)N(C)C2=O)c(C)n1-c1cccnc1 | -7.27% (inactive) |
| COC(=O)C(NC(=O)c1ccc(OC)cc1)(Nc1ncc(S(=O)(=O)c2ccc([N+](=O)[O-])cc2)s1)C(F)(F)F (configuration not stated) | -39.1% (inactive) |
| CCN(CC)c1ccc(S(=O)(=O)N2CCOCC2)cc1NC(=O)CSc1cccc[n+]1[O-] | 89% (active) |
| CCOC(=O)N1CCN(C(=O)c2cc3c(ccc4ccccc43)oc2=O)CC1 | 4.59% (inactive) |
| S=C(NCc1ccc(Cl)cc1)NC1CCCCC1 | -27.3% (inactive) |
| C/C(=N/NC(=O)C1COc2ccccc2O1)c1ccco1 (configuration not stated) | -32.3% (inactive) |
| O=C1C=C(c2ccc(Cl)cc2)C(=O)N1Nc1ccccc1 | 98.1% (active) |
| COc1ccc(-c2[nH]ncc2/C=N/NC(=O)c2cc(Br)ccc2O)c(OC)c1 | -15.9% (inactive) |
| COc1cc(/C=C(/NC(=O)c2ccc(Cl)cc2Cl)C(=O)O)cc(OC)c1OC | -17.4% (inactive) |

| Compound | inhibition |
| --- | --- |
| O=C(Nc1ccc2ccccc2c1)/C(=C\c1ccc2c(c1)OCO2)NC(=O)c1ccco1 | 6.72% (inactive) |
| COc1ccc(NC(=O)Nc2ccc3nc(C)c(C)nc3c2)cc1 | -50.2% (inactive) |
| O=S(=O)(NCCc1ccncc1)c1ccccc1 | -4.48% (inactive) |
| COc1ccccc1CNC(=O)CN1CCC(n2cnc3cc(F)ccc32)CC1 | -21.9% (inactive) |
| Cc1cc2oc(C(=O)Nc3c(C)n(C)n(-c4ccccc4)c3=O)c(C)c2cc1Cl | -44% (inactive) |
| NC1=C([N+](=O)[O-])C(c2ccccc2)C2=C(CCCC2=O)O1 (configuration not stated) | -44.3% (inactive) |
| CCc1c(C)sc(NC(=O)/C=C/c2ccc3c(c2)OCO3)c1C(=O)OC | -27.2% (inactive) |
| Cc1ccc(OCC(=O)Nc2ccccc2Sc2ccc(Cl)cc2)c([N+](=O)[O-])n1 | -29.5% (inactive) |
| CCS(=O)(=O)N1Cc2ccccc2CC1C(=O)Nc1nc2ccc(F)cc2s1 (configuration not stated) | -23% (inactive) |
| Cc1ccc(OC(=O)CCC(=O)Nc2ccc(Br)cc2)cc1 | 3.42% (inactive) |
| O=C(/C=C\c1ccc2c(c1)OCO2)NC1(C(=O)Nc2ccc3c(c2)OCCO3)CCCCC1 | 9.33% (inactive) |
| CC1(C)CC(=O)C(N=Nc2ccc(S(=O)(=O)N3CCCCCC3)cc2)=C(O)C1 | -5.4% (inactive) |
| CCOC(=O)c1sc(NC(=O)COc2ncnc3ccccc23)c(C(=O)OCC)c1C | -43.9% (inactive) |
| COc1cccc(/C=N\NC(=O)C2=NNC(=O)C2C)c1O (configuration not stated) | 1.19% (inactive) |
| Cc1ccc(CCC(=O)Nc2ncc(Cc3cc(Cl)ccc3Cl)s2)o1 | -66.6% (inactive) |
| COc1ccc(Cc2nnc(N/N=C/c3ccccc3O)[nH]c2=O)cc1OC | -57% (inactive) |
| Cc1cc2oc(=O)cc(CN3CCN(S(=O)(=O)c4cccs4)CC3)c2cc1C(C)C | -20.6% (inactive) |
| CCC(NC(=O)c1ccccc1NC(=O)c1ccccc1)C(=O)NNC(=O)CSc1nc2ccccc2o1 (configuration not stated) | -6.61% (inactive) |
| O=C(COC(=O)/C=C/c1cccc(Cl)c1)NCCc1ccccc1 | -16.6% (inactive) |
| Cc1occc1C(=O)Nc1nnc(C2CCCCC2)s1 | -32.1% (inactive) |
| O=C1NC(c2ccccc2)=NC1(Nc1ccccn1)C(F)(F)F (configuration not stated) | -3.11% (inactive) |

| Compound | inhibition |
| --- | --- |
| COc1ccc2nc(SCc3ccccc3)nc(C)c2c1 | -34.5% (inactive) |
| CC(C)(C)C1CCC(=NNC(=O)c2cc(-c3ccccc3)n[nH]2)CC1 (configuration not stated) | -16.9% (inactive) |
| O=C(CC(=O)Nc1ccc(Cl)c(Cl)c1)N/N=C/c1ccc(O)cc1 | -54.1% (inactive) |
| Cc1ccc(S(=O)(=O)N(C)C)cc1NC(=O)/C=C/c1cccs1 | -48% (inactive) |
| COCCn1c(SCC(=O)Nc2ccc3c(c2)CCC3)nc2ccccc2c1=O | -36.9% (inactive) |
| Cc1c(Cl)c([N+](=O)[O-])nn1CCCC(=O)Nc1cc(Cl)ccc1Cl | 2.39% (inactive) |
| O=C1c2cccc3cc(Br)cc(c23)C(=O)N1Nc1ccccc1 | -67.3% (inactive) |
| Cc1cccc(NC(=O)Cn2c(=O)n(Cc3ccccc3)c(=O)c3c(C)c(C)sc32)c1 | -27.1% (inactive) |
| O=C(Nc1nc(-c2ccc(-c3ccccc3)cc2)cs1)c1cnccn1 | -18.9% (inactive) |
| Cc1ccc2nc(S(=O)(=O)O)[nH]c2c1 | -11.6% (inactive) |
| O=C(Nc1nnc(C2CC2)s1)c1ccccn1 | 62% (active) |
| Cc1cccc(OCC(=O)NC(=S)Nc2ccccc2N2CCOCC2)c1 | -49.4% (inactive) |
| Oc1c(CN2CCN(c3ccc(F)cc3)CC2)cc(Cl)c2cccnc12 | 99.3% (active) |
| O=C(Nc1cccc(F)c1)c1coc(=O)c(Br)c1 | -16.6% (inactive) |
| O=C(C1CCCO1)N1CCN(C(=S)Nc2cccc(Cl)c2)CC1 (configuration not stated) | -3.25% (inactive) |
| COCC(=O)Nc1cc(C(=O)OC)cc(C(=O)OC)c1 | 6.64% (inactive) |
| Cc1ccc(OCCOCCOc2ccc(Br)cc2/C=N\NC(=O)c2ccncc2)cc1 | -32.5% (inactive) |
| CCCc1ccc(OCC(=O)NNC(=S)NC(=O)c2ccco2)cc1 | 98.5% (active) |
| CC(OC(=O)CNS(=O)(=O)/C=C/c1ccccc1)C(=O)Nc1ccc(S(=O)(=O)N2CCCC2)cc1 (configuration not stated) | -25.4% (inactive) |
| C#CCCCc1nc2ccccc2c(=O)n1N | -33.7% (inactive) |

— PubChem BioAssay AID804 (SRMLSC, 2007)
